36 compounds from ChEMBL document CHEMBL3228030, “Bicyclic pyrazolines, potential central nervous system depressants and antiinflammatory agents” (J Med Chem, 1979) can be followed below.

Calls of active or inactive are those of the source. The calls are words filed in the database; no cut-off is given here. Where only a bound is given, the exact number is not on record here.

The subject of data set [1] is Rattus norvegicus. Nature of the data set: Central nervous system activity in ip dosed rat assessed as induction of depressant. It counts as functional. The method, boiled down:
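Young adult female rats received 5% solutions or dispersions (two drops Tween 80) in water at 200, 100 and 50 mg/kg. Compounds active at 50 mg/kg were also given at 25 and 12.5 mg/kg. The ED value was the lowest dose that decreased motor activity in 2/2 rats.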

Data set [2] concerns Rattus norvegicus. Nature of the data set: Central nervous system activity in rat assessed as induction of depressant at 100 mg/kg, po. It counts as functional, organism-based. Set-up: dose 100 mg/kg.
For data set [3], the system named is Rattus norvegicus. Description: Antiinflammatory activity in Sprague-Dawley rat assessed as inhibition of carrageenan-induced paw edema at 150 mg/kg, po after 3 hrs. Format: functional. The method, boiled down:
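Given by mouth in 1 mL water or 1% aqueous sodium carboxymethylcellulose to adult Charles River Sprague-Dawley rats (seven per group), 2 h before a footpad injection of 0.05 mL 1% carrageenan in pyrogen-free saline. After 3 h, rats were killed and paws removed and weighed, with the contralateral paw as control. Read-out was percent inhibition of edema.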
On the technique in general: The carrageenan paw model is a standard test of acute inflammation.

Data set [4] in a line: Toxicity in po dosed Sprague-Dawley rat. It counts as organism-based. The note with it: in vivo.
Data set [5] relates to Rattus norvegicus. Description: Toxicity in Sprague-Dawley rat assessed as induction of ulcer at 150 to 600 mg/kg, po after 6 hrs. It counts as organism-based. Set-up: dose 150-600 mg/kg, route oral. The note with it: in vivo. The method, boiled down:
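Male Sprague-Dawley rats were kept without food pellets, with free access to water containing 5% dextrose, for 48 h. The compound, dissolved or suspended in water, was then given by gavage at 150, 300 and 600 mg/kg, eight rats per dose.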

The subject of data set [6] is Rattus norvegicus. Description: Toxicity in rat at 100 mg/kg, ip. It counts as organism-based. Details: dose 100 mg/kg, route intraperitoneal. The note with it: in vivo.

`CN1N=C2/C(=C/c3ccccc3)CNCC2C1c1ccccc1.Cl` (configuration not stated): the ED in data set [1] came to 12.5 mg/kg. The result in data set [2] was Active.

With `CN1N=C2/C(=C/c3ccccc3)CN(CCc3ccccc3)CC2C1c1ccccc1.Cl` (configuration not stated), in data set [1], the ED came to 100 mg/kg. Also, in data set [3], the inhibition in vivo (as a rule, the share of the control response that was lost under treatment) at 150 mg/kg is 32%. For `CN(C)CCN1N=C2/C(=C\c3ccccc3)CCCC2C1c1ccccc1.O=C(O)/C=C\C(=O)O` (configuration not stated), the ED in data set [1] came out at 100 mg/kg.

For the compound `CCCN1N=C2/C(=C/c3ccccc3)CN(C)CC2C1c1ccccc1.O=P(O)(O)O` (configuration not stated), the ED in data set [1] came to 100 mg/kg. Also, the inhibition in vivo at 150 mg/kg in data set [3] is 47%. For the same compound, in data set [4], the LD50 – broadly, the dose at which mortality reaches 50% – was found to be 5400 mg/kg. In addition, the Activity entry in data set [5] is “Non-toxic”. As to `C(=C1\CCCC2C1=NN(CCCN1CCCCC1)C2c1ccccc1)/c1ccccc1.O=C(O)/C=C\C(=O)O` (configuration not stated), in data set [1], the ED was found to be 200 mg/kg. Take `CCN1N=C2/C(=C/c3ccccc3)CN(C)CC2C1c1ccccc1.Cl` (configuration not stated): the ED in data set [1] is above 200 mg/kg.

Regarding `CN1C/C(=C\c2ccccc2)C2=NN(C)[C@@H](c3ccccc3)[C@@H]2C1.Cl`, in data set [1], the ED was found to be 50 mg/kg. The inhibition in vivo at 150 mg/kg in data set [3] stood at 22%. On to `CCCC(C)(COC(N)=O)COC(N)=O` [MEPROBAMATE], for which the ED in data set [1] came to 50 mg/kg.

In the case of `CN1C/C(=C\c2ccccc2)C2=NNC(c3ccccc3)C2C1.Cl` (configuration not stated), the ED in data set [1] amounted to 50 mg/kg.

Regarding `CCCCN1N=C2/C(=C/c3ccccc3)CN(C)CC2C1c1ccccc1.Cl` (configuration not stated), in data set [1], the ED was above 200 mg/kg. The inhibition in vivo at 150 mg/kg in data set [3] was 26%. With `CN1N=C2/C(=C\c3ccccc3)CCCC2C1c1ccccc1` (configuration not stated), the ED in data set [1] is above 200 mg/kg. Same read-out and setting: to `CCN1C/C(=C\c2ccccc2)C2=NN(C)C(c3ccccc3)C2C1.Cl` (configuration not stated) belongs 200 mg/kg; to `CCCCN1C/C(=C\c2ccccc2)C2=NN(C)C(c3ccccc3)C2C1.Cl` (configuration not stated), 100 mg/kg; to `CN1N=C2/C(=C/c3ccccc3)CN(C(=N)N)CC2C1c1ccccc1.Cl` (configuration not stated), 200 mg/kg. As for `COc1ccc(/C=C2\CN(C)CC3C2=NN(C)C3c2ccc(OC)cc2)cc1.Cl` (configuration not stated), the ED in data set [1] was above 200 mg/kg. Moreover, the inhibition in vivo at 150 mg/kg in data set [3] amounted to 29%. On to `CN1C/C(=C\c2ccccc2)C2=NN(CCO)C(c3ccccc3)C2C1.Cl` (configuration not stated), for which the ED in data set [1] is 200 mg/kg. The inhibition in vivo at 150 mg/kg in data set [3] worked out at 41%. As for `CN1CCN(CCCN2N=C3/C(=C\c4ccccc4)CCCC3C2c2ccccc2)CC1.O=C(O)/C=C\C(=O)O` (configuration not stated), the ED in data set [1] was determined as 200 mg/kg. The same measure, in the same setting: for `CC(=O)N1C/C(=C\c2ccccc2)C2=NN(C)C(c3ccccc3)C2C1` (configuration not stated) the value was 100 mg/kg. Turning to `CCN(CC)CCCN1N=C2/C(=C\c3ccccc3)CCCC2C1c1ccccc1.O=C(O)/C=C\C(=O)O` (configuration not stated), the ED in data set [1] came to 100 mg/kg. For `CN(C)CCN1N=C2/C(=C/c3ccccc3)CN(C)CC2C1c1ccccc1.Cl` (configuration not stated), the ED in data set [1] was found to be 25 mg/kg. Also, the Activity result in data set [6] was “Toxic”. Take `CC(=O)N1N=C2/C(=C/c3ccccc3)CN(C)CC2C1c1ccccc1.Cl` (configuration not stated): the ED in data set [1] was 200 mg/kg.

`CN1C/C(=C\c2ccccc2)C2=NN(CC(F)(F)F)C(c3ccccc3)C2C1.Cl` (configuration not stated): the ED in data set [1] is 100 mg/kg. In data set [3], the inhibition in vivo at 150 mg/kg was determined as 27%. With `C(=C1\CCCC2C1=NN(CCCN1CCOCC1)C2c1ccccc1)/c1ccccc1.Cl` (configuration not stated), the ED in data set [1] worked out at 100 mg/kg. The inhibition in vivo at 150 mg/kg in data set [3] was 30%. Regarding `CN(C)CCCN1N=C2/C(=C/c3ccccc3)CN(CCc3ccccc3)CC2C1c1ccccc1.O=C(O)/C=C\C(=O)O` (configuration not stated), in data set [1], the ED is above 200 mg/kg.

As to `CN(C)CCCN1N=C2/C(=C\c3ccccc3)CCCC2C1c1ccccc1.O=C(O)C(=O)O` (configuration not stated), the ED in data set [1] turned out to be 50 mg/kg. In the case of `CN1C/C(=C\c2ccc(Cl)cc2)C2=NN(C)C(c3ccc(Cl)cc3)C2C1.Cl` (configuration not stated), the ED in data set [1] is above 200 mg/kg. In addition, the inhibition in vivo at 150 mg/kg in data set [3] turned out to be 17%. Regarding `CN1C/C(=C\c2ccccc2)C2=NN(CCCc3ccccc3)C(c3ccccc3)C2C1.Cl` (configuration not stated), in data set [1], the ED is above 200 mg/kg. Same read-out and setting: for `CNC(=O)N1C/C(=C\c2ccccc2)C2=NN(C)C(c3ccccc3)C2C1.Cl` (configuration not stated) the value was above 200 mg/kg. For `CCCCC1C(=O)N(c2ccccc2)N(c2ccccc2)C1=O` [PHENYLBUTAZONE], in data set [3], the inhibition in vivo at 150 mg/kg was 51%. Also, in data set [4], the LD50 is 1200 mg/kg. The Activity entry in data set [5] is given as “Non-toxic”. On to `CN1C/C(=C\c2ccccc2Cl)C2=NN(C)C(c3ccccc3Cl)C2C1.Cl` (configuration not stated), for which the ED in data set [1] was above 200 mg/kg. The same measure, in the same setting: for `CN1N=C2/C(=C/c3ccccc3)CN(C(N)=O)CC2C1c1ccccc1` (configuration not stated) the value was above 200 mg/kg. On to `CN1N=C2/C(=C/c3ccccc3)CN(Cc3ccccc3)CC2C1c1ccccc1.Cl` (configuration not stated), for which, in data set [1], the ED was determined as 100 mg/kg. Also, the inhibition in vivo at 150 mg/kg in data set [3] came to 0%. In the case of `CN(C)CCCN1N=C2/C(=C/c3ccccc3)CN(C)CC2C1c1ccccc1.Cl` (configuration not stated), in data set [1], the ED was found to be 100 mg/kg. The same measure, in the same setting: to `CC(=O)CCN1C/C(=C\c2ccccc2)C2=NN(C)C(c3ccccc3)C2C1.Cl` (configuration not stated) belongs above 200 mg/kg; to `CN1C/C(=C\c2cccc(Cl)c2)C2=NN(C)C(c3cccc(Cl)c3)C2C1.Cl` (configuration not stated), above 200 mg/kg. Same read-out and setting: for `CCC(=O)N1C/C(=C\c2ccccc2)C2=NN(C)C(c3ccccc3)C2C1` (configuration not stated) the value was 200 mg/kg.
